Screens from PubChem BioAssay.
KCNK9 block: KCNK9 potassium channel inhibitors, primary screen, HEK293 cells, thallium flux. Potassium channel subfamily K member 9 (Homo sapiens), Q9NPC2. FluxOR thallium flux fluorescence; hits give low values. B-score at 10 µM. 1.2% of 310,000 active. AID 488922, 2010;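 active = ratio B-score over 3 SD below the library mean, with starting fluorescence within 5 SD of its mean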;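 also: negative B-score means less thallium flux so channel inhibition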
Kir21 block: inhibitors of mouse Kir2.1 inward-rectifier potassium channel; Inward rectifier potassium channel 2 (Mus musculus), P35561; HEK293-Kir2.1, FluxOR thallium flux fluorescence; hits give low values; B-score at 10 µM; 0.85% of 310,000 active; AID 1672, 2009;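 active = fluorescence ratio B-score at or below minus 3 SD of library scores, with starting-brightness B-score within 2 SD, cut at about -4.2 in these data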;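 also: channel flux triggered by added potassium and thallium sulfate stimulus; B-score of peak minus minimum fluorescence over baseline after thallium stimulus; more negative B-score means stronger Kir2.1 block with less thallium influx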
KCNK3 block: human KCNK3 channel inhibitors, primary screen, CHO cells, FluxOR thallium flux, B-score; Potassium channel subfamily K member 3 (Homo sapiens), O14649; FluxOR fluorescence; hits give low values; B-score at 10 µM; 0.84% of 340,000 active; AID 602410, 2012;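 active = B-score under library mean minus 4 SD, starting fluorescence ratio at most library mean plus 5 SD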;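 also: more negative B-score means stronger inhibition of thallium flux through KCNK3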
Target sequence (O14649 whole entry, looked up): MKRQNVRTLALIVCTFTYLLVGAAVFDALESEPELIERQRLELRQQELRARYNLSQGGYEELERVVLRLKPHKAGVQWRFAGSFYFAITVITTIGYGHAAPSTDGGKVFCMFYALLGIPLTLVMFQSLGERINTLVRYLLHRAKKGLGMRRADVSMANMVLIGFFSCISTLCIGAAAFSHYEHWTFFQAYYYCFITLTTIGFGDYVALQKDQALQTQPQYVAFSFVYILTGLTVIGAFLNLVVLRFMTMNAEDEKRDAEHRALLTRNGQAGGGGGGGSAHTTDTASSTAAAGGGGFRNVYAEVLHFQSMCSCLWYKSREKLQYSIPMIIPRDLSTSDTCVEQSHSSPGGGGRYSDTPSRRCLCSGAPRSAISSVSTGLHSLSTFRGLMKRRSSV
KCNQ1 act: potentiators or activators of KCNQ1 channel, primary screen, cell-based, thallium flux, high-throughput; Potassium voltage-gated channel subfamily KQT member 1 (Homo sapiens), P51787; CHO-K1 KCNQ1, thallium flux FluxOR fluorescence; hits give high values; B-score at 10 µM; 0.35% of 310,000 active;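 active = fluorescence ratio B-score, a plate-corrected score, at least three library SD, with initial intensity B-score within 5 SD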
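Doses: Single concentration per compound, DMSO matched to controls | Test system: KCNQ1-transfected CHO-K1 cells | Timing: 90 min dye loading and 20 min compound exposure, both at room temperature | Measured by: Kinetic FluxOR thallium fluorescence, 10-s 1-Hz baseline, 110-s post-stimulus read | Medium: Assay buffer with matched DMSO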
hERG rescue: hERG rescue from dofetilide block, primary screen, cell-based, CHO-hERG, FluxOR thallium flux, dofetilide IC70; activation (rescue from dofetilide block), less the hit threshold, % at 10 µM; Voltage-gated inwardly rectifying potassium channel KCNH2 (Homo sapiens), Q12809; dofetilide IC70 present; 0.51% of 310,000 active; AID 1511, 2009;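 active = activation above the mean of controls blocked by dofetilide plus 5 SD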;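 also: thallium influx through hERG after potassium depolarization seen as dye fluorescence rise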
KCNQ1 inh: inhibitors of human KCNQ1 channel, primary screen, cell-based, thallium flux, high-throughput; Potassium voltage-gated channel subfamily KQT member 1 (Homo sapiens), P51787; CHO-K1 KCNQ1, FluxOR thallium flux fluorescence; hits give high values; B-score at 10 µM; 1.3% of 310,000 active;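 active = compounds whose thallium flux B-score, printed positive for inhibition, exceeds three library SD while starting fluorescence stays within three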;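 also: channel opened by potassium depolarization with thallium stimulus after 20 min compound exposure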
The depositor's hits bear a star; i = inactive; . = no result given. This is a sample that favours compounds with a hit; in the whole collection about 3.7% have one here.

SMILES | KCNK9 block | Kir21 block | KCNK3 block | KCNQ1 act | hERG rescue | KCNQ1 inh
N/C(=N\O)c1ccc(NC(=O)c2cccs2)cc1 | i | 0.13 | i | i | 46* | i
O=C(NCc1ccco1)c1cc2sccc2n1Cc1ccccc1 | -6.9* | -0.47 | i | i | -7 | i
O=C(Nn1c(C2CCCCC2)nc2ccccc2c1=O)c1ccc(Cl)c([N+](=O)[O-])c1 | i | -0.7 | i | i | -12 | 9*
Cc1ccccc1-n1c2nc(=O)n(C)c(=O)c-2cc2ccccc21 | i | 0.88 | i | i | -1 | 7*
COc1cc(C)ccc1OCCOc1c(Cl)cc(Cl)cc1Cl | i | 0.15 | i | i | -12 | i
COc1ccc(N=C(N)SCc2ccccn2)cc1 | i | -4.5* | i | i | -4 | i
CN(CC1CCCO1)S(=O)(=O)c1ccc(C(=O)Nc2nccs2)cc1 (stereo unspecified) | i | 1 | i | i | -10 | i
O=C1CN(c2nc(-c3ccccc3)c3cc(Cl)ccc3n2)c2ccccc2N1 | i | 0.39 | i | i | -12 | i
CC(C)(C)c1nc(SCC(=O)NCc2ccco2)c2ccccc2n1 | i | -8* | i | i | -5 | i
Cc1c(Cl)cccc1NC(=O)CN(C1CCCCC1)S(C)(=O)=O | i | -0.05 | i | i | -9 | i
COc1ccc(C)cc1NC(=O)C(OC(=O)c1cnccn1)c1ccccc1 (stereo unspecified) | i | 2.3 | i | i | -16 | i
O=C(Cc1cccc2ccccc12)Nc1ccc(Br)cc1C(=O)O | i | -0.14 | i | i | -5 | 10*
Cc1ccccc1CSc1nnc(-c2ccco2)n1Cc1ccco1 | i | -8.2* | i | i | -11 | i
Cc1ccc(C2(c3ccccc3)NC(=O)N(CC(=O)NC3CCS(=O)(=O)C3)C2=O)cc1C (stereo unspecified) | . | . | i | . | . | .
COc1ccccc1NC(=O)C(=O)NNC(=O)COc1ccc2ccccc2c1 | i | 1.7 | i | 84* | 56* | i
CC(=O)N(c1ccccc1C)C1CCCC1 | i | 0.25 | i | i | -1 | i
Cc1ccc(/C=c2/sc3n(c2=O)CCCN=3)o1 | i | -1.6 | i | i | -14 | 6*
Cc1ccc(-c2cc(-c3ccc(Cl)cc3)c(C#N)c(N)n2)o1 | i | -4.5* | i | i | -13 | i
O=C(c1cc(Cl)ccc1Cl)N1CCN(c2ccccn2)CC1 | i | -1.5 | i | i | -8 | i
COc1ccc(-c2cc(C)no2)cc1S(=O)(=O)NCCc1ccco1 | i | 0 | i | i | -5 | i
CSc1nc(N)nc(SCC(=O)C23CC4CC(CC(C4)C2)C3)c1C#N | -7.5* | -0.03 | i | i | -16 | i
COc1ccc(Nc2nc(NCC3CCCO3)c3ccccc3n2)c(OC)c1 (stereo unspecified) | i | -9.9* | i | i | -11 | i
CCN(CC(=O)Nc1ccccc1C(F)(F)F)C(=O)CN1C(=O)NC(C)(c2ccccc2)C1=O (stereo unspecified) | i | 0.15 | i | i | -15 | i
CCN(C1CCS(=O)(=O)C1)S(=O)(=O)c1ccc(Cl)s1 (stereo unspecified) | . | . | i | . | . | .
Oc1ccc2ccccc2c1/C=N/Nc1nnc(-c2ncc[nH]2)c2ccccc12 | i | -1.2 | i | i | -9 | 8*
SMILES | KCNK9 block | Kir21 block | KCNK3 block | KCNQ1 act | hERG rescue | KCNQ1 inh
CSCCC(NC(=O)c1ccccc1Cl)C(=O)NCC(c1ccc(F)cc1)N1CCOCC1 (stereo unspecified) | . | . | i | . | . | .
Cc1ccc(-c2cc(-c3ccco3)c(C#N)c(=O)[nH]2)cc1 | i | -0.27 | i | i | -5 | i
COc1ccc(/C=C(\C#N)C(=O)c2c(C)[nH]c3ccccc23)cc1OC | i | 2.1 | i | i | -23 | 6*
CCc1c(N)nc(N)nc1Nc1ccccc1C | . | . | i | . | . | .
CC(NNC(=S)N1CCN(c2ccccn2)CC1)c1nccc2ccccc12 (stereo unspecified) | . | . | i | . | . | .
COc1cccc(/C=C(/C#N)c2ccc(F)cc2)c1OCc1cccc(C(=O)O)c1 | i | -1.9 | i | i | -4 | i
COc1ccc(-c2sc(Nc3ccc(F)c(F)c3F)nc2CCC(=O)NN)cc1 | i | 0.26 | i | i | -9 | i
CN1CCC(OC(=O)c2ccccc2)CC1 | i | 0.23 | i | i | -6 | i
Cn1nccc1C(=O)N1CCC(Cc2ccccc2)CC1 | i | 1.1 | i | i | -8 | i
Cc1ccc(OC(C)C(=O)Nc2ccc(S(=O)(=O)N3CCOCC3)cc2)cc1 (stereo unspecified) | i | 0 | i | i | -6 | i
CC(=O)c1ccc(OCCCC(=O)NCCc2ccccc2)cc1 | i | 0.79 | i | i | -9 | i
COc1cc([N+](=O)[O-])cc2sc(NC(=O)C3CC3)nc12 | i | 0.08 | i | i | -17 | i
CC(=O)OC(C(=O)NCS(=O)(=O)c1ccc(C)cc1)c1cccnc1 (stereo unspecified) | i | 1.1 | i | i | 4.8* | i
O=C(Cn1cccc1C(=O)c1ccccc1)NCCC1=CCCCC1 | i | -6.8* | i | i | -4 | i
CC[C@]12c3[nH]c4ccc(Cl)cc4c3CCN1C(=O)[C@@H](CC(=O)NCCCN(C)C)C[C@@H]2C(=O)N1CCN(C(=O)c2ccco2)CC1 | . | . | i | . | . | .
CCn1c2ccccc2c2cc(CN3CCN(C(=O)c4ccco4)CC3)ccc21 | i | -0.71 | i | i | -21 | i
C/C(=N\NC(=O)c1ccccc1[N+](=O)[O-])c1ccc(Br)s1 | i | 0.45 | i | i | -12 | i
O=C(/C=C/c1ccccc1)CC(=O)c1ccccc1O | i | -1.4 | i | i | 15* | i
C/C=C/c1ccc(OCCOCCNCc2ccccc2)c(OC)c1 | i | -6.2* | i | i | -12 | i
Cc1cccc(Nc2nc(N)c([N+](=O)[O-])c(NCc3ccco3)n2)c1 | i | 0.02 | i | i | -5 | 6*
O=C(NC(=S)Nc1cc([N+](=O)[O-])ccc1O)c1ccc2c(c1)OCO2 | i | 1.3 | i | i | -12 | 6*
O=C1c2ccccc2-c2onc3ccc(NCc4ccco4)c1c23 | i | -1.8 | i | i | -24 | i
COC(=O)C1=C(C)N(CC2CC2)C(=NCc2cccc(Cl)c2)N[C@H]1c1ccccc1 | i | -4.6* | i | i | -18 | i
